Assay results from ChEMBL document CHEMBL2346607, “Borrelidin analogues with antimalarial activity: design, synthesis and biological evaluation against Plasmodium falciparum parasites” (Bioorg Med Chem Lett, 2013).
Values after ≈ are worked out from the molar mass of the structure shown.

Tests used:
[1] = Selectivity index, ratio of IC50 for human […] cells to IC50 for Plasmodium falciparum FCR-3; type: toxicity, cell-based; conditions: […] cells (cytotoxicity) versus Plasmodium falciparum FCR-3, read-out: Ratio IC50
In short: (§1)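 SI is the MRC-5 cytotoxicity IC50 (ng/mL) divided by the antimalarial IC50 (ng/mL) against the FCR3 or K1 strain. Both IC50s come from the same in vitro test series.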

[2] = Selectivity index, ratio of IC50 for human […] cells to IC50 for Plasmodium falciparum K1; type: toxicity, cell-based; conditions: MCR5 cells (cytotoxicity) versus Plasmodium falciparum K1, read-out: Ratio IC50; in short: as §1
[3] = Cytotoxicity against human […] cells after 7 days by MTT assay; type: cell-based; conditions: 168 h
In short: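 Cytotoxicity was tested on MRC-5, a human diploid embryonic cell line. The value is reported as an IC50 in ng/mL.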

[4] = system: Plasmodium falciparum; assay: Antimalarial activity against Plasmodium falciparum K1 infected in human erythrocytes after 72 hrs by lactate dehydrogenase assay; type: functional, organism-based; conditions: K1, 72 h
In short: (§2)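 In vitro assay against the P. falciparum strains K1 (drug-resistant) and FCR3 (drug-sensitive). The value is reported as an IC50 in ng/mL.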

[5] = system: Plasmodium falciparum; assay: Antimalarial activity against Plasmodium falciparum FCR-3 infected in human erythrocytes after 72 hrs by lactate dehydrogenase assay; type: functional, cell-based; conditions: FCR-3/Gambia; in short: as §2

Row | Compound | selectivity ratio [1] | selectivity ratio [2] | IC50 [3] [µg/mL] | IC50 [4] [ng/mL] | IC50 [5] [ng/mL]
1 | C[C@@H]1C[C@H](C)C[C@H](C)[C@@H](O)CC(=O)O[C@H]([C@@H]2CCC[C@H]2C(=O)OCc2cn(C34CC5CC(CC(C5)C3)C4)nn2)C/C=C/C=C(/C#N)[C@H](O)[C@@H](C)C1 | 16 | 39 | 2.7 (≈ 3.83 µM) | 70 (≈ 0.0993 µM) | 168 (≈ 0.238 µM)
2 | C[C@@H]1C[C@H](C)C[C@H](C)[C@@H](O)CC(=O)O[C@H]([C@@H]2CCC[C@H]2C(=O)Sc2ccccc2)C/C=C/C=C(/C#N)[C@H](O)[C@@H](C)C1 | 6 | 9 | 0.98 (≈ 1.68 µM) | 107 (≈ 0.184 µM) | 160 (≈ 0.275 µM)
3 | C[C@@H]1C[C@H](C)C[C@H](C)[C@@H](O)CC(=O)O[C@H]([C@@H]2CCC[C@H]2C(=O)OCc2cn(CSc3ccccc3)nn2)C/C=C/C=C(/C#N)[C@H](O)[C@@H](C)C1 | 19800 | 542000 | 16.8 (≈ 24.2 µM) | 0.031 (≈ 4.47e-05 µM) | 0.85 (≈ 0.00123 µM)
4 | C[C@@H]1C[C@H](C)C[C@H](C)[C@@H](O)CC(=O)O[C@H]([C@@H]2CCC[C@H]2C(=O)OCc2cn(-c3ccc(C(=O)O)cc3)nn2)C/C=C/C=C(/C#N)[C@H](O)[C@@H](C)C1 | 209 | 267 | 10.1 (≈ 14.6 µM) | 37.8 (≈ 0.0547 µM) | 48.5 (≈ 0.0702 µM)
5 | C[C@@H]1C[C@H](C)C[C@H](C)[C@@H](O)CC(=O)O[C@H]([C@@H]2CCC[C@H]2C(=O)OCc2cn(-c3cccnc3)nn2)C/C=C/C=C(/C#N)[C@H](O)[C@@H](C)C1 | 86 | 143 | 0.41 (≈ 0.633 µM) | 2.9 (≈ 0.00448 µM) | 4.8 (≈ 0.00741 µM)
6 | C[C@@H]1C[C@H](C)C[C@H](C)[C@@H](O)CC(=O)O[C@H]([C@@H]2CCC[C@H]2C(=O)OCc2cn(-c3cnc4ccccc4c3)nn2)C/C=C/C=C(/C#N)[C@H](O)[C@@H](C)C1 | 13400 | 15600 | 1.05 (≈ 1.5 µM) | 0.067 (≈ 9.6e-05 µM) | 0.079 (≈ 0.000113 µM)
7 | C#CCOC(=O)[C@@H]1CCC[C@H]1[C@@H]1C/C=C/C=C(/C#N)[C@H](O)[C@@H](C)C[C@H](C)C[C@H](C)C[C@H](C)[C@@H](O)CC(=O)O1 | 240 | 462 | 1.2 (≈ 2.27 µM) | 2.6 (≈ 0.00493 µM) | 5 (≈ 0.00948 µM)
8 | C[C@@H]1C[C@H](C)C[C@H](C)[C@@H](O)CC(=O)O[C@H]([C@@H]2CCC[C@H]2C(=O)OCCN(C)C)C/C=C/C=C(/C#N)[C@H](O)[C@@H](C)C1 | 750 | 581 | 0.18 (≈ 0.321 µM) | 0.31 (≈ 0.000553 µM) | 0.24 (≈ 0.000428 µM)
9 | C[C@@H]1C[C@H](C)C[C@H](C)[C@@H](O)CC(=O)O[C@H]([C@@H]2CCC[C@H]2C(=O)OCCN2CCOCC2)C/C=C/C=C(/C#N)[C@H](O)[C@@H](C)C1 | 604 | 419 | 0.26 (≈ 0.431 µM) | 0.62 (≈ 0.00103 µM) | 0.43 (≈ 0.000713 µM)
10 | C[C@@H]1C[C@H](C)C[C@H](C)[C@@H](O)CC(=O)O[C@H]([C@@H]2CCC[C@H]2C(=O)NCC(=O)O)C/C=C/C=C(/C#N)[C@H](O)[C@@H](C)C1 | 1900 | 2850 | 58.9 (≈ 108 µM) | 21 (≈ 0.0384 µM) | 31 (≈ 0.0567 µM)
11 | C[C@@H]1C[C@H](C)C[C@H](C)[C@@H](O)CC(=O)O[C@H]([C@@H]2CCC[C@H]2C(=O)N[C@@H](C)C(=O)O)C/C=C/C=C(/C#N)[C@H](O)[C@@H](C)C1 | 4190 | – | – | – | 13 (≈ 0.0232 µM)
12 | C[C@@H]1C[C@H](C)C[C@H](C)[C@@H](O)CC(=O)O[C@H]([C@@H]2CCC[C@H]2C(=O)N[C@@H](CO)C(=O)O)C/C=C/C=C(/C#N)[C@H](O)[C@@H](C)C1 | > 500 | > 714 | > 1000 | 140 (≈ 0.243 µM) | 200 (≈ 0.347 µM)
13 | C[C@@H]1C[C@H](C)C[C@H](C)[C@@H](O)CC(=O)O[C@H]([C@@H]2CCC[C@H]2C(=O)N[C@@H](CC(N)=O)C(=O)O)C/C=C/C=C(/C#N)[C@H](O)[C@@H](C)C1 | > 124 | > 172 | > 1000 | 580 (≈ 0.961 µM) | 810 (≈ 1.34 µM)
14 | CC[C@H](C)[C@H](NC(=O)[C@@H]1CCC[C@H]1[C@@H]1C/C=C/C=C(/C#N)[C@H](O)[C@@H](C)C[C@H](C)C[C@H](C)C[C@H](C)[C@@H](O)CC(=O)O1)C(=O)O | 5330 | 3200 | 64 (≈ 106 µM) | 18 (≈ 0.0299 µM) | 12 (≈ 0.0199 µM)
15 | C[C@@H]1C[C@H](C)C[C@H](C)[C@@H](O)CC(=O)O[C@H]([C@@H]2CCC[C@H]2C(=O)N[C@@H](Cc2ccc(O)cc2)C(=O)O)C/C=C/C=C(/C#N)[C@H](O)[C@@H](C)C1 | 197 | 206 | 33.4 (≈ 51.2 µM) | 163 (≈ 0.25 µM) | 170 (≈ 0.26 µM)
16 | CCSC(=O)[C@@H]1CCC[C@H]1[C@@H]1C/C=C/C=C(/C#N)[C@H](O)[C@@H](C)C[C@H](C)C[C@H](C)C[C@H](C)[C@@H](O)CC(=O)O1 | 1340 | 1570 | 12.7 (≈ 23.8 µM) | 8 (≈ 0.015 µM) | 10 (≈ 0.0187 µM)
17 | CCCSC(=O)[C@@H]1CCC[C@H]1[C@@H]1C/C=C/C=C(/C#N)[C@H](O)[C@@H](C)C[C@H](C)C[C@H](C)C[C@H](C)[C@@H](O)CC(=O)O1 | 12 | 20 | 3.4 (≈ 6.21 µM) | 167 (≈ 0.305 µM) | 280 (≈ 0.511 µM)
18 | CC(C)SC(=O)[C@@H]1CCC[C@H]1[C@@H]1C/C=C/C=C(/C#N)[C@H](O)[C@@H](C)C[C@H](C)C[C@H](C)C[C@H](C)[C@@H](O)CC(=O)O1 | 142 | 172 | 10.2 (≈ 18.6 µM) | 59 (≈ 0.108 µM) | 72 (≈ 0.131 µM)
19 | CCCCSC(=O)[C@@H]1CCC[C@H]1[C@@H]1C/C=C/C=C(/C#N)[C@H](O)[C@@H](C)C[C@H](C)C[C@H](C)C[C@H](C)[C@@H](O)CC(=O)O1 | 12 | 12 | 2 (≈ 3.56 µM) | 163 (≈ 0.29 µM) | 170 (≈ 0.303 µM)
20 | C[C@@H]1C[C@H](C)C[C@H](C)[C@@H](O)CC(=O)O[C@H]([C@@H]2CCC[C@H]2C(=O)O)CCCCC(C#N)[C@H](O)[C@@H](C)C1 (stereo not given in full) | 102 | 102 | – | 130 (≈ 0.263 µM) | 130 (≈ 0.263 µM)
21 | CCOC(=O)[C@@H]1CCC[C@H]1[C@@H]1C/C=C/C=C(/C#N)[C@H](O)[C@@H](C)C[C@H](C)C[C@H](C)C[C@H](C)[C@@H](O)CC(=O)O1 | 939 | 323 | 21.9 (≈ 42.3 µM) | 67.8 (≈ 0.131 µM) | 23.3 (≈ 0.045 µM)
22 | CCCOC(=O)[C@@H]1CCC[C@H]1[C@@H]1C/C=C/C=C(/C#N)[C@H](O)[C@@H](C)C[C@H](C)C[C@H](C)C[C@H](C)[C@@H](O)CC(=O)O1 | 232 | 202 | 18.2 (≈ 34.2 µM) | 90.4 (≈ 0.17 µM) | 78.8 (≈ 0.148 µM)
23 | C[C@@H]1C[C@H](C)C[C@H](C)[C@@H](O)CC(=O)O[C@H]([C@@H]2CCC[C@H]2C(=O)OCc2ccccc2)C/C=C/C=C(/C#N)[C@H](O)[C@@H](C)C1 | 198 | 165 | 4.05 (≈ 6.99 µM) | 24.6 (≈ 0.0424 µM) | 20.5 (≈ 0.0354 µM)
24 | C=CCOC(=O)[C@@H]1CCC[C@H]1[C@@H]1C/C=C/C=C(/C#N)[C@H](O)[C@@H](C)C[C@H](C)C[C@H](C)C[C@H](C)[C@@H](O)CC(=O)O1 | 118 | 59.6 | 4.63 (≈ 8.74 µM) | 77.7 (≈ 0.147 µM) | 39.2 (≈ 0.074 µM)
25 | C[C@@H]1CC[C@H]2[C@@H](C)C(=O)O[C@@H]3O[C@@]4(C)CC[C@@H]1[C@]32OO4 [ARTEMISININ] | 7530 | 7530 | 45.2 (≈ 160 µM) | – | –
26 | CCN(CC)CCCC(C)Nc1ccnc2cc(Cl)ccc12 (stereo not given) [CHLOROQUINE] | – | – | 18.6 (≈ 58.1 µM) | – | –
